Reference: ChEMBL document CHEMBL1799983, “Anti-inflammatory and cytotoxic neoflavonoids and benzofurans from Pterocarpus santalinus” (J Nat Prod, 2011)
≈ marks a conversion by molar mass, not a printed value.

What was measured:
[1] = Antiinflammatory activity in human neutrophils assessed as inhibition of FMLP/CB-induced superoxide anion generation; type: functional, cell-based; details: Neutrophil
Procedure, shortened: (§1)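 IC50 (concentration giving 50% inhibition) in human neutrophils, reported as mean ± SEM, n = 3–5. LY294002, a phosphatidylinositol-3-kinase inhibitor, served as the positive control for both superoxide anion generation and elastase release.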

[2] = Antiinflammatory activity in human neutrophils assessed as inhibition of FMLP/CB-induced elastase release; type: functional, cell-based; details: Neutrophil; procedure, shortened: as §1
MDA-MB-231 = experiment: Cytotoxicity against human MDA-MB-231 cells by MTT assay; type: functional, cell-based
Procedure, shortened: (§2)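 Fractions and isolates were screened against the cancer cell lines by a colorimetric MTT assay run to an established protocol, with doxorubicin as the positive control.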

[3] = Cytotoxicity against human Hep3B cells by MTT assay; type: functional, cell-based, Hep 3B2; procedure, shortened: as §2
[4] = Antiinflammatory activity in human neutrophils assessed as inhibition of FMLP/CB-induced superoxide anion generation at 10 ug/ml; type: functional, Neutrophil
Procedure, shortened: (§3)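 Percentage inhibition in human neutrophils, measured at 10 μg/mL test concentration and reported as mean ± SEM (n = 3–5). Significance was tested against the control value at p < 0.05, 0.01 and 0.001. LY294002 was the positive control.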

[5] = Antiinflammatory activity in human neutrophils assessed as inhibition of FMLP/CB-induced elastase release at 10 ug/ml; type: functional, Neutrophil; details: for inhibition at 10 µg/mL: Homo sapiens, Neutrophil; procedure, shortened: as §3
HepG2 = experiment: Cytotoxicity against human HepG2 cells by MTT assay; type: functional, cell-based; procedure, shortened: as §2
A549 = experiment: Cytotoxicity against human A549 cells by MTT assay; type: functional, cell-based; procedure, shortened: as §2
Ca9-22 = experiment: Cytotoxicity against human Ca9-22 cells by MTT assay; type: functional, cell-based; procedure, shortened: as §2
MCF7 = experiment: Cytotoxicity against human MCF7 cells by MTT assay; type: functional, cell-based; procedure, shortened: as §2
Neutrophil = experiment: Ratio of LY294002 IC50 to compound IC50 for FMLP/CB-induced elastase release in human neutrophils; type: functional
[6] = Homo sapiens, MDA-MB-231, read-out: IC50
[7] = Homo sapiens, Hep3B, read-out: IC50
[8] = Homo sapiens, HepG2, read-out: IC50
[9] = Homo sapiens, A549, read-out: IC50
[10] = Homo sapiens, Ca9-22, read-out: IC50
[11] = Homo sapiens, MCF7, read-out: IC50

Row | IC50 [1] [µg/mL] | IC50 [2] [µg/mL] | Structure (SMILES) | IC50 (MDA-MB-231; [6]) [µg/mL] | IC50 [3, 7] [µg/mL] | IC50 (HepG2; [8]) [µg/mL] | IC50 (A549; [9]) [µg/mL] | IC50 (Ca9-22; [10]) [µg/mL] | IC50 (MCF7; [11]) [µg/mL] | other results
1 | 2.28 (≈ 7.21 µM) |  | COc1ccc([C@H]2Oc3cc(OC)c(OC)cc3[C@@H]2C)cc1O [PTEROLINUS C] | > 19.4 | > 19.4 | > 19.4 | > 19.4 | > 19.4 | > 19.4 | inhibition at 10 µg/mL [5]: 9.73%
2 | 0.29 (≈ 0.867 µM) | 1.06 (≈ 3.17 µM) | COC1=CC(=O)C2(C(C)C(O)c3ccc(OC)c(O)c3)OC2C1=O (stereo not drawn) [PTEROLINUS D] | 4.89 (≈ 14.6 µM) | 2.08 (≈ 6.22 µM) | 4.33 (≈ 13 µM) |  |  | 3.31 (≈ 9.9 µM) | Ratio IC50 (Neutrophil): 1.9
3 |  | 2.13 (≈ 6.69 µM) | COC1=CC(=O)C([C@@H](C)[C@@H](O)c2ccc(OC)c(O)c2)=CC1=O [PTEROLINUS E] | 6.96 (≈ 21.9 µM) | 6.96 (≈ 21.9 µM) | 6.96 (≈ 21.9 µM) | 6.96 (≈ 21.9 µM) | 6.96 (≈ 21.9 µM) | 6.96 (≈ 21.9 µM) | 
4 |  | 3.22 (≈ 9.75 µM) | C=C[C@@H](c1ccc(OC)c(O)c1)c1cc(O)c(C(=O)OC)cc1O [PTEROLINUS F] | 11.1 (≈ 33.6 µM) | 11.1 (≈ 33.6 µM) | 11.1 (≈ 33.6 µM) | 11.1 (≈ 33.6 µM) | 11.1 (≈ 33.6 µM) | 11.1 (≈ 33.6 µM) | 
5 | 2.1 (≈ 6.95 µM) |  | COc1cc(C2CCOc3cc(OC)c(O)cc32)ccc1O (stereo not drawn) [PTEROLINUS J] | > 17.1 | > 17.1 | > 17.1 | > 17.1 | > 17.1 | > 17.1 | inhibition at 10 µg/mL [5]: 16.6%

Continued, compound first:

Row | Structure (SMILES) | IC50 [1] [µg/mL] | IC50 [2] [µg/mL] | IC50 (MDA-MB-231; [6]) [µg/mL] | IC50 [3, 7] [µg/mL] | IC50 (HepG2; [8]) [µg/mL] | IC50 (A549; [9]) [µg/mL] | IC50 (Ca9-22; [10]) [µg/mL] | IC50 (MCF7; [11]) [µg/mL] | other results
6 | C=C[C@H](C1=CC(=O)C(OC)=CC1=O)c1ccc(OC)c(O)c1 | 0.47 (≈ 1.57 µM) | 1.44 (≈ 4.8 µM) | 3.34 (≈ 11.1 µM) | 2.39 (≈ 7.96 µM) |  |  |  |  | 
7 | C=C[C@H](C1=CC(O)(CC(C)=O)C(OC)=CC1=O)c1ccc(OC)c(O)c1 (single isomer, unassigned) [PTEROLINUS HB] |  |  | 2.85 (≈ 7.95 µM) |  | 3.65 (≈ 10.2 µM) |  |  |  | inhibition at 10 µg/mL ([4]; Homo sapiens, Neutrophil): 29.4%; inhibition (INH) [5]: 19.53%
8 | C=C[C@H](C1=CC(O)(CC(C)=O)C(OC)=CC1=O)c1ccc(OC)c(O)c1 (single isomer, unassigned; epimer 2) [PTEROLINUS HB] |  |  |  |  |  | 3.97 (≈ 11.1 µM) |  |  | inhibition (INH) [4]: 34.15%; inhibition (INH) [5]: 2.84%
9 | COc1ccc(-c2oc3cc(OC)c(O)cc3c2C)cc1O [DEHYDROMELANOXIN] | 0.73 (≈ 2.43 µM) | 3.69 (≈ 12.3 µM) |  |  |  |  |  |  | IC50 (A549; a549): Not Active; IC50 (Ca9-22; ca9-22): Not Active; IC50 (MDA-MB-231; mda-mb-231): Not Active; IC50 (MCF7; mcf7): Not Active; IC50 (HepG2; hepg2): Not Active; IC50 ([3]; hep 3b2): Not Active
10 | O=c1cc(N2CCOCC2)oc2c(-c3ccccc3)cccc12 [LY-294002] | 1.18 (≈ 3.84 µM) | 1.99 (≈ 6.47 µM) |  |  |  |  |  |  | 
11 | COc1ccc(-c2cc(=O)oc3cc(OC)c(O)cc23)cc1O [MELANNEIN] | 3.18 (≈ 10.1 µM) |  | > 17.1 | > 17.1 | > 17.1 | > 17.1 | > 17.1 | > 17.1 | inhibition at 10 µg/mL [5]: -1.53%
12 | COc1ccc([C@H]2Oc3cc(OC)c(O)cc3[C@@H]2C)cc1O [MELANOXIN] | 0.69 (≈ 2.28 µM) |  | 7.7 (≈ 25.5 µM) | 7.7 (≈ 25.5 µM) | 7.7 (≈ 25.5 µM) | 7.7 (≈ 25.5 µM) | 7.7 (≈ 25.5 µM) | 7.7 (≈ 25.5 µM) | inhibition at 10 µg/mL [5]: 33.3%
13 | COc1ccc(C(=O)c2cc(O)c(OC)cc2O)cc1O [MELANOXOIN] |  | 3.62 (≈ 12.5 µM) |  |  |  |  | 0.46 (≈ 1.58 µM) |  | 
14 | COc1ccc(-c2c(C)oc3cc(OC)c(O)cc23)cc1O [PTEROLINUS A] | 0.33 (≈ 1.1 µM) | 2.54 (≈ 8.46 µM) |  |  |  |  |  |  | IC50 (A549; a549): Not Active; IC50 (Ca9-22; ca9-22): Not Active; IC50 (MDA-MB-231; mda-mb-231): Not Active; IC50 (MCF7; mcf7): Not Active; IC50 (HepG2; hepg2): Not Active; IC50 ([3]; hep 3b2): Not Active
15 | COc1cc2oc(-c3ccc(O)cc3)c(C)c2cc1O [PTEROLINUS B] | 0.19 (≈ 0.703 µM) | 47.8 (≈ 177 µM) |  |  |  | 2.34 (≈ 8.66 µM) |  | 1.74 (≈ 6.44 µM) | 
